Measurements published in ChEMBL document CHEMBL2417455, “Design, synthesis and biological evaluation of new aryl thiosemicarbazone as antichagasic candidates” (Eur J Med Chem, 2013).
Active and inactive are the calls of the source. No cut-off for these calls is given here.

Columns and labels:
Trypanosoma cruzi [1] = test: Trypanocidal activity against epimastigote stage of Trypanosoma cruzi Y at 5 ug/mL after 72 hrs by MTT assay relative to control; format: functional
How it was run: (§1)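 Log-phase (7-day) Y-strain epimastigotes at 10⁷/mL in LIT medium with 10% fetal calf serum were exposed to DMSO-dissolved compound at 100, 50, 25, 10, 5, 2.5 and 1 µg/mL for 72 h at 28 °C. MTT-PMS was added for 75 min in the dark, then 10% SDS for 30 min. OD was read at 595 nm and percent death determined. IC50 by linear regression of OD. Triplicates, Probit analysis.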

Trypanosoma cruzi [2] = test: Trypanocidal activity against epimastigote stage of Trypanosoma cruzi Y after 72 hrs by MTT assay; format: functional, organism-based; how it was run: as §1
[3] = biological target: Cruzipain (Trypanosoma cruzi) (UniProt P25779); test: Inhibition of Trypanosoma cruzi cruzain expressed in Escherichia coli DH5-alpha using Bz-Phe-Arg-AMC as substrate at 10 uM preincubated for 5 mins followed by substrate addition measured for 5 mins by spectrofluorimetric analysis relative to control
How it was run: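 Recombinant cruzain at 0.23 nM in pH 6.5 buffer (50 mM Na2PO4, 2.5 mM EDTA), preincubated 5 min with or without inhibitor at a single 10 µM concentration. Bz-Phe-Arg-AMC was then added (stock 170 µM). Fluorescence was read at ex 380/em 460 nm, 37 °C, under magnetic stirring, for 5 min. Triplicate measurements.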

Trypanosoma cruzi [4] = test: Trypanocidal activity against epimastigote stage of Trypanosoma cruzi Y at 50 ug/mL after 72 hrs by MTT assay relative to control; format: functional; how it was run: as §1
Mus musculus [5] = test: Mutagenicity in Swiss albino mouse at 250 mg/kg after 30 hrs by micronucleus test; format: toxicity, organism-based; set-up: dose 250 mg/kg; conditions: in vivo
How it was run: (§2)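 Swiss albino mice (~30 g) were dosed by gavage at 50, 100 or 250 mg/kg bwt. Negative control received 1% CMC/0.2% Tween 40 aqueous solution by gavage; a water-only group set basal frequency. Tail blood was taken 30 h after treatment onto acridine orange slides and held ≥24 h at -20 °C in the dark. Micronuclei were counted per 1,000 reticulocytes per animal by fluorescence microscopy. Values are arithmetic means compared by one-way ANOVA/Tukey (P < 0.05).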

Mus musculus [6] = test: Mutagenicity in Swiss albino mouse at 100 mg/kg after 30 hrs by micronucleus test; format: toxicity, organism-based; set-up: dose 100 mg/kg; conditions: in vivo; how it was run: as §2
Trypanosoma cruzi [7] = test: Potency index, ratio of benznidazole IC50 to compound IC50 for epimastigote stage of Trypanosoma cruzi Y; format: functional
[8] = Trypanosoma cruzi, Y, 72 h, read-out: IC50

Cruzipain (Trypanosoma cruzi), sequence (P25779 123-467 limits assumed): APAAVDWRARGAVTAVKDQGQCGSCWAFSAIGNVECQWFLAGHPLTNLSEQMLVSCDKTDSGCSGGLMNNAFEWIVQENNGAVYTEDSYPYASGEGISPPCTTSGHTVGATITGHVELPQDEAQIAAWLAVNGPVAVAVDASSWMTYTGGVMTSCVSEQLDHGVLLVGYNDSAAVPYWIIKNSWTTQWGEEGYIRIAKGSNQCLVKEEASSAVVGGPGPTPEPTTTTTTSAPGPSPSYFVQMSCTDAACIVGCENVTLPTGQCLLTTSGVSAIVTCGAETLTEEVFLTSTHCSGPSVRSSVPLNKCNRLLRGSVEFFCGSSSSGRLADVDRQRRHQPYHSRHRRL

SMILES	inhibition [3]	IC50 (Trypanosoma cruzi [2]; [8])	Activity (Mus musculus [6])	further results
NC/C(=N\NC(N)=S)c1ccccc1	inactive	> 409 µM		
NC(=S)N/N=C(\COC(=O)CCC(=O)O)c1ccc([N+](=O)[O-])cc1	10%	116 µM		
Br.NC/C(=N\NC(N)=S)c1ccc([N+](=O)[O-])cc1	20%	6.3 µM	Non-toxic	Activity (Mus musculus [5]): Non-toxic; Ratio IC50 (Trypanosoma cruzi [7]): 5
C/C(=N\NC(N)=S)c1ccc(N)cc1	25%	> 480 µM		
NC(=S)N/N=C(\CNC(=O)CCC(=O)O)c1ccc([N+](=O)[O-])cc1	50%	12 µM	Non-toxic	Activity (Mus musculus [5]): Non-toxic
NC(=S)N/N=C(\CO)c1ccc([N+](=O)[O-])cc1	10%	37.7 µM	Non-toxic	Activity (Mus musculus [5]): Non-toxic
C/C(=N\N=C(/N)S)c1ccccc1 [PHENYL(METHYL)THIOSEMICARBAZONE]	inactive	195 µM		
O=C(Cn1ccnc1[N+](=O)[O-])NCc1ccccc1 [BENZNIDAZOLE]		34.6 µM	Toxic	

More lines, main results first:

inhibition [3]	SMILES	IC50 (Trypanosoma cruzi [2]; [8])	Activity (Mus musculus [6])	further results
5%	C/C(=N\NC(N)=S)c1cccc([N+](=O)[O-])c1	> 420 µM		inhibition at 5 µg/mL (Trypanosoma cruzi [1]): 3%
inactive	NC/C(=N\NC(N)=S)c1cccc([N+](=O)[O-])c1	> 299 µM		inhibition at 50 µg/mL (Trypanosoma cruzi [4]): 3%
65%	C/C(=N\NC(N)=S)c1ccc([N+](=O)[O-])c(N)c1	239 µM		
inactive	C/C(=N\NC(N)=S)c1cccc(N)c1	> 480 µM		
55%	C/C(=N\NC(N)=S)c1ccc(N)c([N+](=O)[O-])c1			IC50 (Trypanosoma cruzi [2]): Not Active
